For data set [1], the target named is T1, PhlH (Pseudomonas fluorescens, UniProt Q4JIX5, F173A).
T1 sequence (Q4JIX5 1-225 F173A): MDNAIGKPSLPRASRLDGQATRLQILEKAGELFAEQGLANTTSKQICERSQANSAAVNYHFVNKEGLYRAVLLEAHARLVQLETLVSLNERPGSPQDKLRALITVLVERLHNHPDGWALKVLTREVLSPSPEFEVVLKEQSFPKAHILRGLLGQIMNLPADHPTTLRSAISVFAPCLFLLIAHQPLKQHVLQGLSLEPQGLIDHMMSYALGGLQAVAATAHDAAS
The experiment in a line: isothermal titration calorimetry. In kind it is binding. The essentials: (§1)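 N-terminally His6-tagged full-length PhlH from P. fluorescens 2P24, with point mutants made by site-directed mutagenesis. Expressed in E. coli Rosetta (DE3) (0.2 mM IPTG, 16 °C, 20 h), then Ni-NTA and gel filtration. ITC at 25 °C in degassed 20 mM Tris-HCl pH 8.0, 100 mM NaCl, 0.5% DMSO. Cell held 0.05–0.1 mM protein; syringe held 0.5–1 mM test compound. First 0.4 µl injection discarded, then 19 × 2.0 µl injections at 2-min spacing. Dilution heats subtracted; one-site fit gave Kd.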

The target of data set [2] is T2, PhlH (Pseudomonas fluorescens, UniProt Q4JIX5, R124A).
T2 sequence (Q4JIX5 1-225 R124A): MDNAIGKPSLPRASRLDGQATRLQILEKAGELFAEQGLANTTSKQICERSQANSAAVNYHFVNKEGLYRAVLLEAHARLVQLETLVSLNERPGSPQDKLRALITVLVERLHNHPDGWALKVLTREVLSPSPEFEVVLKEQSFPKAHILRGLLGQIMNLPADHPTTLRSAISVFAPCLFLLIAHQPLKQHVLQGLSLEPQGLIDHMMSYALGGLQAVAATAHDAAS
The experiment in a line: isothermal titration calorimetry. The format is binding. A digest of the protocol: as §1
In general terms: Isothermal titration calorimetry measures the heat released or taken up as one component is titrated into another.

Data set [3] concerns the target T3, PhlH (Pseudomonas fluorescens, UniProt Q4JIX5, L186A).
T3 sequence (Q4JIX5 1-225 L186A): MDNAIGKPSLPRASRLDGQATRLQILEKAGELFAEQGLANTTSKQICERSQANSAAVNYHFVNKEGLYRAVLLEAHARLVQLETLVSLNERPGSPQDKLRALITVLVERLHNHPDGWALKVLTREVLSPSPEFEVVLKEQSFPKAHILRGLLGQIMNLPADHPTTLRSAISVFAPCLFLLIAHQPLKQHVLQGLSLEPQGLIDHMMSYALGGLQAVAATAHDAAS
The experiment in a line: isothermal titration calorimetry. The format is binding. The essentials:
as §1

Data set [4] has as its target T4, PhlH (Pseudomonas fluorescens, UniProt Q4JIX5, L85A).
T4 sequence (Q4JIX5 1-225 L85A): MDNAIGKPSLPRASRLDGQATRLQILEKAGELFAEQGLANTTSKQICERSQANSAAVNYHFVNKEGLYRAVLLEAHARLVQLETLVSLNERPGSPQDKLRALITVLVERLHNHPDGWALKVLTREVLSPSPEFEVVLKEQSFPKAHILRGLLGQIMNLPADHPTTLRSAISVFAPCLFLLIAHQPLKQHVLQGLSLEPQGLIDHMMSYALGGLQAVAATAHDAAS
The experiment in a line: isothermal titration calorimetry. In kind it is binding. The essentials:
as §1

In data set [5] the target is T5, PhlH (Pseudomonas fluorescens, UniProt Q4JIX5, V190A).
T5 sequence (Q4JIX5 1-225 V190A): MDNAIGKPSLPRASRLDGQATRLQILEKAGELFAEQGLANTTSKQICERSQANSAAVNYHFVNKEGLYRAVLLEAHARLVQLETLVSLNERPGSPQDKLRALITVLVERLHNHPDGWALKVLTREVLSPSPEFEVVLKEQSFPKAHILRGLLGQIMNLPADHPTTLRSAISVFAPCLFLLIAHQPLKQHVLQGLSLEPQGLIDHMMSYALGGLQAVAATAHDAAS
Kind of data set: isothermal titration calorimetry. In kind it is binding. The essentials:
as §1

The target in data set [6] is T6, PhlH (Pseudomonas fluorescens, UniProt Q4JIX5, H76A).
T6 sequence (Q4JIX5 1-225 H76A): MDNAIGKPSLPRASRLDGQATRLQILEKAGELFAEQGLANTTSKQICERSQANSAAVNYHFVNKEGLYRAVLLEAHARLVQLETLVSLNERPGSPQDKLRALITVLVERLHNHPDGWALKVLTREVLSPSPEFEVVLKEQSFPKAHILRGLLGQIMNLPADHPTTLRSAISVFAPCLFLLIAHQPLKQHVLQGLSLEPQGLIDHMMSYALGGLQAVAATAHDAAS
Kind of data set: isothermal titration calorimetry. In kind it is binding. A digest of the protocol:
as §1

Another data set concerns the target T7, PhlH R124A (Pseudomonas fluorescens 2P24, UniProt Q4JIX5 1-225, R124A).
T7 sequence: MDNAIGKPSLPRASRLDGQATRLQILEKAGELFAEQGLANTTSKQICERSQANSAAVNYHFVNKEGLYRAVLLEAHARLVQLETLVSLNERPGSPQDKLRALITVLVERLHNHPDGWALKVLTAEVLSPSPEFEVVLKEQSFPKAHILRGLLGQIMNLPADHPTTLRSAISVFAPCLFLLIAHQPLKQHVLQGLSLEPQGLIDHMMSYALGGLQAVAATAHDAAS
The experiment in a line: EMSA. On the technique in general: Mobility shift assays separate free from complexed probe on a gel.

The source of these data is PMC9163588 (The Journal of Biological Chemistry, 2022).

With `CC(=O)c1c(O)cc(O)c(C(C)=O)c1O` [2,4-DAPG], the Kd on PhlH [1] was 20.2 µM; on PhlH [2], 13.2 µM; on PhlH [3], 15.4 µM; at PhlH [4] it was 39 µM; on PhlH [5], 24.3 µM; on PhlH [6] it was 10.9 µM.

B1: F1 (phlG operator / upstream region) (dsDNA)
DNA 1: TAGTTCTAATTCAAATTTGACTTTTTATTT
DNA 2: AAATAAAAAGTCAAATTTGAATTAGAACTA
Consider B1, for which, in the data set with PhlH R124A, the binding result is recorded as “no binding”.

Usually Kd stands for the constant that tells how readily two partners part at equilibrium. Low readings indicate higher affinity, high ones lower affinity.
